Test results taken from ChEMBL document CHEMBL1136530, “Synthesis, stereochemical assignment and biological activity of a novel series of C-4" modified aza-macrolides” (2003).
Converted amounts (≈) assume the structure as drawn.

Columns and labels:
Type in all cases: functional
Pasteurella multocida = assay: Minimum inhibitory concentration against Pasteurella multocida
Outline: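 P. multocida strain 59A0067 (turkey origin), grown overnight on BHI plates; colonies in saline at OD625 0.09 (0.5 McFarland), diluted 1:100 in BHI broth. Two-fold serial dilutions in BHI microdilution, about 5×10⁵ cfu/mL final, 37 °C for 18 h. MIC is the lowest concentration with A600 ≤ 0.025.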

Mus musculus = assay: In vivo effective dose against Pasteurella multocida infection in mouse
Outline: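 Mice infected with P. multocida serotype 5A. Subcutaneous dosing 0.5 h post-infection at 5 to 80 mg/kg. ED50 calculated from the number of mice surviving four days after infection.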

Escherichia coli = assay: Minimum inhibitory concentration against Escherichia coli

Compound	MIC (Pasteurella multocida)	ED50 (Mus musculus)	MIC (Escherichia coli)
CC[C@H]1OC(=O)[C@H](C)[C@@H](O[C@H]2C[C@@](C)(OC)[C@@](O)(C#CCN(C)C)[C@H](C)O2)[C@H](C)[C@@H](O[C@@H]2O[C@H](C)C[C@H](N(C)C)[C@H]2O)[C@](C)(O)C[C@@H](C)CN(C)[C@H](C)[C@@H](O)[C@]1(C)O	0.1 µg/mL (≈ 0.12 µM)	40 mg/kg	0.39 µg/mL (≈ 0.47 µM)
CC[C@H]1OC(=O)[C@H](C)[C@@H](O[C@H]2C[C@@](C)(OC)[C@@](O)(C#CCOC)[C@H](C)O2)[C@H](C)[C@@H](O[C@@H]2O[C@H](C)C[C@H](N(C)C)[C@H]2O)[C@](C)(O)C[C@@H](C)CN[C@H](C)[C@@H](O)[C@]1(C)O	0.2 µg/mL (≈ 0.249 µM)	20 mg/kg	3.13 µg/mL (≈ 3.9 µM)
CC#C[C@@]1(O)[C@H](C)O[C@@H](O[C@H]2[C@H](C)[C@@H](O[C@@H]3O[C@H](C)C[C@H](N(C)C)[C@H]3O)[C@](C)(O)C[C@@H](C)CN[C@H](C)[C@@H](O)[C@](C)(O)[C@@H](CC)OC(=O)[C@@H]2C)C[C@@]1(C)OC	0.2 µg/mL (≈ 0.259 µM)	21 mg/kg	1.56 µg/mL (≈ 2.02 µM)
CC[C@H]1OC(=O)[C@H](C)[C@@H](O[C@H]2C[C@@](C)(OC)[C@@](O)(CCCOC)[C@H](C)O2)[C@H](C)[C@@H](O[C@@H]2O[C@H](C)C[C@H](N(C)C)[C@H]2O)[C@](C)(O)C[C@@H](C)CN(C)[C@H](C)[C@@H](O)[C@]1(C)O	0.1 µg/mL (≈ 0.122 µM)	> 80 mg/kg	1.56 µg/mL (≈ 1.9 µM)
CC[C@H]1OC(=O)[C@H](C)[C@@H](O[C@H]2C[C@@](C)(OC)[C@@](O)(CCCOC)[C@H](C)O2)[C@H](C)[C@@H](O[C@@H]2O[C@H](C)C[C@H](N(C)C)[C@H]2O)[C@](C)(O)C[C@@H](C)CN[C@H](C)[C@@H](O)[C@]1(C)O	0.2 µg/mL (≈ 0.248 µM)	49 mg/kg	0.78 µg/mL (≈ 0.966 µM)
C=C[C@@]1(O)[C@H](C)O[C@@H](O[C@H]2[C@H](C)[C@@H](O[C@@H]3O[C@H](C)C[C@H](N(C)C)[C@H]3O)[C@](C)(O)C[C@@H](C)CN[C@H](C)[C@@H](O)[C@](C)(O)[C@@H](CC)OC(=O)[C@@H]2C)C[C@@]1(C)OC	0.2 µg/mL (≈ 0.263 µM)	66 mg/kg	1.56 µg/mL (≈ 2.05 µM)
CC[C@H]1OC(=O)[C@H](C)[C@@H](O[C@H]2C[C@@](C)(OC)[C@@](O)(c3ccccn3)[C@H](C)O2)[C@H](C)[C@@H](O[C@@H]2O[C@H](C)C[C@H](N(C)C)[C@H]2O)[C@](C)(O)C[C@@H](C)CN[C@H](C)[C@@H](O)[C@]1(C)O	0.78 µg/mL (≈ 0.961 µM)	> 40 mg/kg	3.13 µg/mL (≈ 3.85 µM)
CC[C@H]1OC(=O)[C@H](C)[C@@H](O[C@H]2C[C@@](C)(OC)[C@@](O)(c3cccs3)[C@H](C)O2)[C@H](C)[C@@H](O[C@@H]2O[C@H](C)C[C@H](N(C)C)[C@H]2O)[C@](C)(O)C[C@@H](C)CN[C@H](C)[C@@H](O)[C@]1(C)O	0.78 µg/mL (≈ 0.955 µM)	> 80 mg/kg	3.13 µg/mL (≈ 3.83 µM)
CCCC[C@@]1(O)[C@H](C)O[C@@H](O[C@H]2[C@H](C)[C@@H](O[C@@H]3O[C@H](C)C[C@H](N(C)C)[C@H]3O)[C@](C)(O)C[C@@H](C)CN[C@H](C)[C@@H](O)[C@](C)(O)[C@@H](CC)OC(=O)[C@@H]2C)C[C@@]1(C)OC	0.78 µg/mL (≈ 0.986 µM)	–	12.5 µg/mL (≈ 15.8 µM)
CC[C@H]1OC(=O)[C@H](C)[C@@H](O[C@H]2C[C@@](C)(OC)[C@@](O)(c3nccn3C)[C@H](C)O2)[C@H](C)[C@@H](O[C@@H]2O[C@H](C)C[C@H](N(C)C)[C@H]2O)[C@](C)(O)C[C@@H](C)CN(C)[C@H](C)[C@@H](O)[C@]1(C)O	0.05 µg/mL (≈ 0.0603 µM)	–	0.39 µg/mL (≈ 0.47 µM)
CC[C@H]1OC(=O)[C@H](C)[C@@H](O[C@H]2C[C@@](C)(OC)[C@@](O)(c3ccccc3)[C@H](C)O2)[C@H](C)[C@@H](O[C@@H]2O[C@H](C)C[C@H](N(C)C)[C@H]2O)[C@](C)(O)C[C@@H](C)CN[C@H](C)[C@@H](O)[C@]1(C)O	3.13 µg/mL (≈ 3.86 µM)	–	12.5 µg/mL (≈ 15.4 µM)
CC[C@H]1OC(=O)[C@H](C)[C@@H](O[C@H]2C[C@@](C)(OC)[C@@](O)(CCO)[C@H](C)O2)[C@H](C)[C@@H](O[C@@H]2O[C@H](C)C[C@H](N(C)C)[C@H]2O)[C@](C)(O)C[C@@H](C)CN[C@H](C)[C@@H](O)[C@]1(C)O	0.39 µg/mL (≈ 0.501 µM)	–	6.25 µg/mL (≈ 8.02 µM)
CC[C@H]1OC(=O)[C@H](C)[C@@H](O[C@H]2C[C@@](C)(OC)[C@@](O)(CC)[C@H](C)O2)[C@H](C)[C@@H](O[C@@H]2O[C@H](C)C[C@H](N(C)C)[C@H]2O)[C@](C)(O)C[C@@H](C)CN[C@H](C)[C@@H](O)[C@]1(C)O	0.2 µg/mL (≈ 0.262 µM)	61 mg/kg	1.56 µg/mL (≈ 2.04 µM)
CCC[C@@]1(O)[C@H](C)O[C@@H](O[C@H]2[C@H](C)[C@@H](O[C@@H]3O[C@H](C)C[C@H](N(C)C)[C@H]3O)[C@](C)(O)C[C@@H](C)CN[C@H](C)[C@@H](O)[C@](C)(O)[C@@H](CC)OC(=O)[C@@H]2C)C[C@@]1(C)OC	0.2 µg/mL (≈ 0.257 µM)	81 mg/kg	1.56 µg/mL (≈ 2.01 µM)
CC[C@H]1OC(=O)[C@H](C)[C@@H](O[C@H]2C[C@@](C)(OC)[C@@](O)(c3cc4ccccc4n3C)[C@H](C)O2)[C@H](C)[C@@H](O[C@@H]2O[C@H](C)C[C@H](N(C)C)[C@H]2O)[C@](C)(O)C[C@@H](C)CN[C@H](C)[C@@H](O)[C@]1(C)O	0.2 µg/mL (≈ 0.231 µM)	> 40 mg/kg	3.13 µg/mL (≈ 3.62 µM)
CC[C@H]1OC(=O)[C@H](C)[C@@H](O[C@H]2C[C@@](C)(OC)[C@](C)(O)[C@H](C)O2)[C@H](C)[C@@H](O[C@@H]2O[C@H](C)C[C@H](N(C)C)[C@H]2O)[C@](C)(O)C[C@@H](C)CN[C@H](C)[C@@H](O)[C@]1(C)O	< 0.1 µg/mL	28 mg/kg	0.78 µg/mL (≈ 1.04 µM)
C#C[C@@]1(O)[C@H](C)O[C@@H](O[C@H]2[C@H](C)[C@@H](O[C@@H]3O[C@H](C)C[C@H](N(C)C)[C@H]3O)[C@](C)(O)C[C@@H](C)CN(C)[C@H](C)[C@@H](O)[C@](C)(O)[C@@H](CC)OC(=O)[C@@H]2C)C[C@@]1(C)OC	0.1 µg/mL (≈ 0.129 µM)	33 mg/kg	0.78 µg/mL (≈ 1.01 µM)
CC[C@H]1OC(=O)CC(O)[C@H](C)[C@@H](OC2O[C@H](C)[C@@H](O)[C@H](N(C)C)[C@H]2O)[C@@H](CCN2C[C@H](C)C[C@H](C)C2)CC(C)C(=O)/C=C/C(C)=C/[C@@H]1CO[C@@H]1O[C@H](C)[C@@H](O)[C@@H](OC)[C@H]1OC (some centres not stated)	0.78 µg/mL (≈ 0.897 µM)	–	50 µg/mL (≈ 57.5 µM)
C=CC[C@@]1(O)[C@H](C)O[C@@H](O[C@H]2[C@H](C)[C@@H](O[C@@H]3O[C@H](C)C[C@H](N(C)C)[C@H]3O)[C@](C)(O)C[C@@H](C)CN[C@H](C)[C@@H](O)[C@](C)(O)[C@@H](CC)OC(=O)[C@@H]2C)C[C@@]1(C)OC	< 0.1 µg/mL	58 mg/kg	0.78 µg/mL (≈ 1.01 µM)
CC[C@H]1OC(=O)[C@H](C)[C@@H](O[C@H]2C[C@@](C)(OC)[C@@](O)(C#CCOC)[C@H](C)O2)[C@H](C)[C@@H](O[C@@H]2O[C@H](C)C[C@H](N(C)C)[C@H]2O)[C@](C)(O)C[C@@H](C)CN(C)[C@H](C)[C@@H](O)[C@]1(C)O	0.05 µg/mL (≈ 0.0612 µM)	29 mg/kg	0.39 µg/mL (≈ 0.477 µM)
CC[C@H]1OC(=O)[C@H](C)[C@@H](O[C@H]2C[C@@](C)(OC)[C@@](O)(C#CCN(C)C)[C@H](C)O2)[C@H](C)[C@@H](O[C@@H]2O[C@H](C)C[C@H](N(C)C)[C@H]2O)[C@](C)(O)C[C@@H](C)CN[C@H](C)[C@@H](O)[C@]1(C)O	0.2 µg/mL (≈ 0.245 µM)	22 mg/kg	1.56 µg/mL (≈ 1.91 µM)
CC[C@H]1OC(=O)[C@H](C)[C@@H](O[C@H]2C[C@@](C)(OC)[C@@](O)(c3cccnc3)[C@H](C)O2)[C@H](C)[C@@H](O[C@@H]2O[C@H](C)C[C@H](N(C)C)[C@H]2O)[C@](C)(O)C[C@@H](C)CN[C@H](C)[C@@H](O)[C@]1(C)O	0.39 µg/mL (≈ 0.48 µM)	> 40 mg/kg	3.13 µg/mL (≈ 3.85 µM)
CC[C@H]1OC(=O)[C@H](C)[C@@H](O[C@H]2C[C@@](C)(OC)[C@@](O)(c3cc4ccccc4n3C)[C@H](C)O2)[C@H](C)[C@@H](O[C@@H]2O[C@H](C)C[C@H](N(C)C)[C@H]2O)[C@](C)(O)C[C@@H](C)CN(C)[C@H](C)[C@@H](O)[C@]1(C)O	0.39 µg/mL (≈ 0.444 µM)	> 40 mg/kg	6.25 µg/mL (≈ 7.12 µM)
CC[C@H]1OC(=O)[C@H](C)[C@@H](O[C@H]2C[C@@](C)(OC)[C@](C)(O)[C@H](C)O2)[C@H](C)[C@@H](O[C@@H]2O[C@H](C)C[C@H](N(C)C)[C@H]2O)[C@](C)(O)C[C@@H](C)CN(C)[C@H](C)[C@@H](O)[C@]1(C)O	0.1 µg/mL (≈ 0.131 µM)	26 mg/kg	0.78 µg/mL (≈ 1.02 µM)
C#C[C@@]1(O)[C@H](C)O[C@@H](O[C@H]2[C@H](C)[C@@H](O[C@@H]3O[C@H](C)C[C@H](N(C)C)[C@H]3O)[C@](C)(O)C[C@@H](C)CN[C@H](C)[C@@H](O)[C@](C)(O)[C@@H](CC)OC(=O)[C@@H]2C)C[C@@]1(C)OC	< 0.1 µg/mL	24 mg/kg	3.13 µg/mL (≈ 4.12 µM)
CC[C@H]1OC(=O)[C@H](C)[C@@H](O[C@H]2C[C@@](C)(OC)[C@]3(CO3)[C@H](C)O2)[C@H](C)[C@@H](O[C@@H]2O[C@H](C)C[C@H](N(C)C)[C@H]2O)[C@](C)(O)C[C@@H](C)CN[C@H](C)[C@@H](O)[C@]1(C)O	0.1 µg/mL (≈ 0.134 µM)	–	3.13 µg/mL (≈ 4.19 µM)
